Bioassay records: PubChem BioAssay, several laboratories
Compounds with a hit are over-represented: about 3% of the library has one in this group of screens.
SR-BI HDL uptake: blocks mouse SR-BI lipid uptake from DiI-HDL | Q61009 | ldlA[mSR-BI] CHO cells, DiI-HDL uptake fluorescence, 3 h | inhibition, % at 12.5 µM | 0.96% of 320,000 active;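 active = mean replicate inhibition of at least 70% and a set share of replicates each scoring 70 or more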;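 also: 0% = median of neutral control wells and 100% = median of positive control wells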
TMEM16A act: activators or potentiators of mouse TMEM16A chloride channel; AID 623877; Q8BHY3; B-score at 10 µM; HEK293 TMEM16A/YFP-H148Q/I152L, iodide quench fluorescence; stronger effect = lower value; 0.3% of 340,000 active;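 active = fluorescence-ratio B-score plate-corrected deviation score at least 3 library SD below zero, with starting fluorescence score within 5 deviations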;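 also: channel opened by trigger with iodide after compound preincubation; score built on the fluorescence ratio of max minus min over baseline; more negative score means more quench and so TMEM16A activation or potentiation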
SR-BI DiI-HDL act: enhances SR-BI lipid uptake from DiI-HDL. 0.096% of 320,000 active. AID 504775. activation, % at 12.5 µM. CHO ldlA[mSR-BI] cells, DiI-HDL uptake fluorescence, 3 h; 100 = double the neutral-control signal;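 active = mean replicate activation of at least 60% and every replicate at or above 60%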;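 also: 0% = median plate neutral-control signal and 100% = twice that signal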
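Test system: SR-BI-overexpressing, LDLR-lacking CHO cells. Measured by: DiI fluorescence, bottom read. Medium: Ham's F12 with 0.5% BSA, HEPES 25 mM, pH 7.4. Timing: 3 h uptake period with compound, 37 °C.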
FID counter: fluorescent intercalator displacement, NS3 helicase counter-screen. 0.17% of 290,000 active. inhibition, % at 7.9 µM. DNA fluorescent intercalator displacement, fluorescence; in the data active = inhibition above about 37%;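 also: 0% = vehicle and 100% = reference compound; higher means more ethidium bromide displaced from hairpin DNA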
Kir21 inh: inhibitors of mouse Kir2.1 inward-rectifier potassium channel; HEK293-Kir2.1, FluxOR thallium flux fluorescence; stronger effect = lower value; B-score at 10 µM; 0.85% of 310,000 active;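 active = fluorescence ratio B-score at or below minus 3 SD of library scores, with starting-brightness B-score within 2 SD, cut at about -4.2 in these data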;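 also: channel flux triggered by added potassium and thallium sulfate stimulus; B-score of peak minus minimum fluorescence over baseline after thallium stimulus; more negative B-score means stronger Kir2.1 block with less thallium influx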
Target sequence (P35561 whole entry, looked up): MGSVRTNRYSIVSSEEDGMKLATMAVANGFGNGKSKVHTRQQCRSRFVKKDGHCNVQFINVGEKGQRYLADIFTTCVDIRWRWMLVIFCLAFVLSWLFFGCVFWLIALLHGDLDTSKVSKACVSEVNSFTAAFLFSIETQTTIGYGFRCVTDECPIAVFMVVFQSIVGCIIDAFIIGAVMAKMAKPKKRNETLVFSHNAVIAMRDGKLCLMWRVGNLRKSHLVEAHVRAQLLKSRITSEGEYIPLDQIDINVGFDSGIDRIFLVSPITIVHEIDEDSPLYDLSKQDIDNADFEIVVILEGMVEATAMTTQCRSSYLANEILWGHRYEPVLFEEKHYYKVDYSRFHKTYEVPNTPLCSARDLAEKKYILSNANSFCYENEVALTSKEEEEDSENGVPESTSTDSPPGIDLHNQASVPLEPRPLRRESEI
ANO1 block: inhibitors of mouse TMEM16A calcium-activated chloride channel. Q8BHY3. HEK293 TMEM16A/YFP iodide influx fluorescence, ionomycin. normalized B-score (activity score, 25-100; higher = stronger inhibition) at 10 µM. 1.2% of 310,000 active;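 active = ratio plate-corrected score three or more library SD toward inhibition, starting fluorescence score within five deviations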;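 also: score derived from kinetic fluorescence span divided by baseline fluorescence per well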
Active calls of the source: *; i = inactive; . = not tested or not shown.

SMILES	SR-BI HDL uptake	TMEM16A act	SR-BI DiI-HDL act	FID counter	Kir21 inh	ANO1 block
COc1cc2c(cc1OC)-c1cc(NC3CCCC3)nc(=O)n1CC2	-21	i	21	-16	-1.2	i
c1ccc(CSc2nnc(-c3ccco3)n2Cc2ccco2)cc1	0	i	0	-29	-1.4	i
CC1=C(C(=O)OCc2ccccc2)C(/C=C/c2ccccc2)NC(=S)N1 (configuration not stated)	74*	i	-74	-26	-2.5	i
COc1ccc(-c2[nH]ncc2N=Nc2cc(C)cc(C)c2)cc1	84*	i	-84	-5	0.67	i
O=C(NC1CCOCC1)C1CCC(=O)N(CCc2ccc(Cl)cc2)C1 (configuration not stated)	-19	i	19	-8	-0.29	i
CCOC(=O)C1=C(CN2CCN(C(=O)c3ccco3)CC2)NC(=O)NC1c1ccc(OC(C)C)cc1 (configuration not stated)	78*	i	-78	-61	0.68	i
O=C(N/N=C/c1sc(=O)n(-c2ccccc2)c1Cl)c1ccccc1	85*	i	-85	-9	0.67	i
CN1CCN(C(=O)c2cnn(-c3ccccc3)c2NC(=O)c2ccc(Br)cc2)CC1	-15	i	15	16	-1.6	i
CC(NC(=O)CSC(=S)N1CCCC1)c1ccc(S(N)(=O)=O)cc1 (configuration not stated)	6	i	-6	.	-1	i
CN(CC(=O)Nc1ccc(Cl)c(C(F)(F)F)c1)C(=O)c1cn2ccccc2n1	-36	i	36	.	0.87	i
C=C1/C(=C\C=C2/CCC[C@]3(C)[C@@H]([C@H](C)CCCC(C)(C)O)CC[C@@H]23)C[C@@H](O)C[C@@H]1O	.	.	.	-41	-0.01	100*
O=C(c1cccc(Cl)c1)N1CCC(c2nc3ccccc3[nH]2)CC1	.	i	.	-10	0.29	i
Cc1nn(Cc2ccccc2Cl)c(C)c1NC(=O)c1cc(-c2ccc(F)cc2)on1	80*	i	-80	-6	-0.21	i
COc1cccc(C2C(C(=O)Nc3ccccc3)=C(C)N=c3s/c(=C/c4ccc(OCC(=O)O)cc4)c(=O)n32)c1 (configuration not stated)	10	i	-10	-21	-0.89	i
CC(C)COc1ccc(CSCCNC(=S)Nc2ccccc2)cc1	31	i	-31	-19	3.7	100*
O=c1cc(S(=O)(=O)Cc2ccccc2)[nH]c(=O)[nH]1	5	i	-5	.	.	.
O=C(OCc1nc2ccsc2c(=O)[nH]1)c1ccccc1	-7	i	7	.	0.29	i
CC(c1ccco1)N(C(=O)c1cc(Cl)cc(Cl)c1)c1ccccn1 (configuration not stated)	.	i	.	-32	-2.6	i
C#CCOCCOCCOCCNc1nc(N2CCN(C(=O)CCCCCCCCCCNC(=O)Cn3cc(C[C@@H](C)O)nn3)CC2)nc(N2CCN(C(=O)CCCCCCCCCCNC(=O)[C@@H]([C@H](C)CC)n3cc(CCCCCN)nn3)CC2)n1	18	i	-18	.	.	25*
COc1ccc(-c2[nH]n(-c3ccc([N+](=O)[O-])cc3)c(=O)c2C=NCC2CCCO2)cc1 (configuration not stated)	82*	i	-82	-2	0.01	i
COc1cc(/C=N/NC(=O)c2cccc(C)c2)ccc1OCC(=O)Nc1ccccc1	.	i	.	.	-0.7	i
O=[N+]([O-])c1cc(-c2nnc(Nc3ccccc3)c3ccccc23)ccc1N1CCOCC1	74*	i	-74	-5	1	i
OC(CNCc1ccc(Cl)cc1)(c1ccccc1)c1ccc(F)cc1 (configuration not stated)	-7	i	7	9	-3.9	i
Oc1ccccc1/C=N/NC(=S)NC1CC2CC1C1C=CCC21 (configuration not stated)	85*	i	-85	-20	0.03	i
CC(=O)Oc1cccc2c1C(=O)c1c(OC(C)=O)cc(C(=O)O)cc1C2=O	-4	i	4	3	0.35	i
SMILES	SR-BI HDL uptake	TMEM16A act	SR-BI DiI-HDL act	FID counter	Kir21 inh	ANO1 block
NC(=S)NN=C1c2cc(OCCN3CCOCC3)ccc2-c2ccc(OCCN3CCOCC3)cc21	-16	i	16	54*	-0.85	i
O=C(CCl)Nc1cc(SCC(O)CO)cc([N+](=O)[O-])c1 (configuration not stated)	17	i	-17	1	-0.04	.
CCOc1ccc(NS(=O)(=O)c2ccc3c(c2)CCN3C(C)=O)cc1	-1	.	1	-7	-0.5	i
Oc1ccccc1C=NNC(=S)NN=Cc1ccccc1O	133*	i	-133	.	.	.
COc1ccc(C2CC(c3ccc4ccccc4c3)=NN2C(=O)CNC2CCCCC2)cc1 (configuration not stated)	5	i	-5	27	-1.5	i
O=C(O)c1cc(O)c2c(c1)C(=O)c1cc(O)cc(O)c1C2=O	2	-16*	-2	-22	1.2	i
Cc1cc(NC(=O)c2sc(Nc3ccc(F)c(Cl)c3)nc2N)no1	87*	i	-87	3	-0.29	i
COc1cc(/C=N/NC(=O)c2cnn3c(C)cc(-c4ccccc4)nc23)ccc1O	77*	i	-77	-19	0.27	i
Cc1cc(C(=O)COC(=O)Cc2ccc(Br)cc2)c(C)n1C	-6	i	6	.	.	.
COc1ccc(CN2CCn3ncc(C(=O)Nc4cc(C)cc(C)c4)c3C2=O)cc1	74*	i	-74	-9	-1.4	i
CC(=O)OC1COC(OC2C(O)C(C)OC(OC3C(OC4CCC5(C)C(CCC6(C)C5CC=C5C7CC(C)(C)CCC7(C(=O)O)CCC56C)C4(C)CO)OCC(O)C3O)C2O)C(O)C1OC(C)=O (configuration not stated)	.	.	.	-42	.	100*
CCOc1ccc(-n2ccnc2SCC(=O)N2CCCc3ccccc32)cc1	11	i	-11	-29	-6.7*	i
COc1ccc(C(=O)Nc2ccc(C3(C#N)CCCC3)cc2)cc1	88*	i	-88	9	0	i
CCCCC(=O)N(c1ccc(C(=O)O)cc1)c1nc(-c2ccc(Cl)cc2)c(CC)s1	7	i	-7	-1	-1.1	100*
CCCCn1c(NC(=O)c2ccc(Br)o2)c(S(=O)(=O)c2ccccc2)c2nc3ccccc3nc21	-15	i	15	2	1.4	100*
OC(CNCCc1ccc(Cl)cc1)COc1cc(Cl)ccc1Cl (configuration not stated)	-10	i	10	12	-14*	i
CC(=O)N/C(=C/C(C)C)c1ccccc1	1	i	-1	.	.	.
CSc1ccc(C(C(C(=O)c2cccs2)N2CCOCC2)N2CCOCC2)cc1 (configuration not stated)	-65	i	65*	-2	-0.47	i
COc1cc2c(cc1NC(=O)C(Cl)Cl)-c1ccc(NC(=O)C(Cl)Cl)cc1C2	83*	i	-83	.	.	.
COc1cc(/C=C2\C(=N)N3N=CSC3=NC2=O)cc(Br)c1OC(=O)c1ccco1	3	-8.9*	-3	-10	-0.6	i
COc1ccc2[nH]c(=O)c(CN(Cc3nnnn3Cc3ccco3)C3CCCCC3)cc2c1	0	i	0	-35	-4.5*	i
CC1(c2nnc(-c3cccc(Cl)c3)o2)CC(c2cccc([N+](=O)[O-])c2)=NO1 (configuration not stated)	5	-27*	-5	-7	-1.3	i
Cc1ccccc1NS(=O)(=O)c1cc(C(=O)Nc2cccc(N(C)S(C)(=O)=O)c2)ccc1C	71*	i	-71	-25	0.22	i
CCOC(=O)C1=C(CCc2ccccc2)NC(=O)NC1c1ccc(C#N)cc1 (configuration not stated)	44	i	-44	.	-0.9	i
